Data: ChEMBL document CHEMBL1800061 (J Med Chem, 2010)
Activity calls are given as the source filed them. The calls are words filed in the database; no cut-off is given here.

Legend:
MCF7 [1] = assay: Antiproliferative activity against human MCF7 cells after 72 hrs by sulforhodamine B assay; type: functional; conditions: MCF7, 72 h
How it was run: (§1)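 Cell lines were grown in DMEM with 10% FCS and treated with increasing concentrations for 72 h. Growth was read by sulforhodamine B staining and GI50 was derived. Values are means of at least three replicates with SD.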

MCF-10A = assay: Antiproliferative activity against human MCF10A cells after 72 hrs by sulforhodamine B assay; type: functional; how it was run: as §1
COLO 205 = assay: Antiproliferative activity against human COLO205 cells after 72 hrs by sulforhodamine B assay; type: functional; conditions: COLO 205, 72 h; how it was run: as §1
A549 = assay: Antiproliferative activity against human A549 cells after 72 hrs by sulforhodamine B assay; type: functional; conditions: A549, 72 h; how it was run: as §1
PC-3 = assay: Antiproliferative activity against human PC3 cells after 72 hrs by sulforhodamine B assay; type: functional; conditions: PC-3, 72 h; how it was run: as §1
HepG2 = assay: Antiproliferative activity against human HepG2 cells after 72 hrs by sulforhodamine B assay; type: functional; conditions: HepG2, 72 h; how it was run: as §1
SK-OV-3 = assay: Antiproliferative activity against human SKOV3 cells after 72 hrs by sulforhodamine B assay; type: functional; conditions: SK-OV-3, 72 h; how it was run: as §1
MCF7 [2] = assay: Antitumor activity against human MCF7 cells xenografted in ip dosed nude BALB/c mouse assessed as decrease in tumor volume measured after 14 days relative to control on day 1; type: functional, organism-based
How it was run: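 Randomised nude mice bearing MCF-7 tumours were injected intraperitoneally twice daily with 5 or 10 mg/kg (10 or 20 mg/kg/day) for 14 days. The control group received vehicle. Tumour volume was expressed relative to each animal's own day 1 volume.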

[3] = Metabolic stability in mouse liver microsomes as compound remaining at 1 uM; type: ADME, Microsome; conditions: read-out: Stability
How it was run: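 Liver microsomes, test compound at 1 μM with NADP 1 mM, G6P 5 mM and G6PDHase 1 U/mL, in 0.6% methanol and 0.6% acetonitrile. Incubated 0 and 60 min at 37 °C. Reported as percent parent remaining, mean (range), n=2.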

[4] = Tmax in mouse at 10 mg/kg, po; type: ADME, organism-based; parameters: dose 10 mg/kg, route oral; conditions: in vivo
[5] = Elimination half life in mouse at 10 mg/kg, iv; type: ADME, organism-based; parameters: dose 10 mg/kg, route intravenous; conditions: in vivo, read-out: beta t1/2
How it was run: (§2)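 Mice given 10 mg/kg by the ip, iv or oral route. Plasma levels were measured at 8 time points, with 3 animals per route for po and iv. Parameters came from a noncompartmental model. AUCINF was extrapolated to infinity, and bioavailability was calculated from AUCINF. The terminal slope used 3 points.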

[6] = Clearance in mouse at 10 mg/kg, iv; type: ADME, organism-based; parameters: dose 10 mg/kg, route intravenous; conditions: in vivo; how it was run: as §2
Mus musculus [7] = assay: AUC (0 to infinity) in mouse at 10 mg/kg, iv; type: ADME, organism-based, Plasma; parameters: time infinity, dose 10 mg/kg, route intravenous; conditions: in vivo; how it was run: as §2
Mus musculus [8] = assay: Inhibition of cyclin-dependent kinase substrate […] phosphorylation at Ser5 in nude BALB/c mouse PBMC at 25 mg/kg, po measured after 6 hrs by immunostaining and flow cytometric analysis; type: functional
How it was run: (§3)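 Female nu/nu-BALB/c athymic nude mice (7 weeks old) given a single oral gavage dose in 28% PEG300/5% dimethylacetamide/10% HPB cyclodextrin in water. PBMC were isolated from cardiac blood after red-cell lysis, then fixed, permeabilized and stained with primary antibodies (1:100, 1 h, RT) and an Alexa Fluor 488 secondary (1:200, 1 h). Read-out was flow cytometry; n=4 (n=3 at 100 mg/kg).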

Mus musculus [9] = assay: Inhibition of cyclin-dependent kinase substrate RB phosphorylation at Thr 821 in nude BALB/c mouse PBMC at 50 mg/kg, po measured after 24 hrs by immunostaining and flow cytometric analysis; type: functional, organism-based; parameters: dose 50 mg/kg
How it was run: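 Seven-week-old female nu/nu-BALB/c nude mice got a single oral gavage (vehicle 28% PEG300/5% dimethylacetamide/10% HPB cyclodextrin in water). Blood was taken by cardiac puncture at 6 h or 24 h, red cells were lysed, and PBMC were fixed and permeabilized. Cells were stained with Rb, Rb pThr821, PolII or PolII pSer2 antibodies plus an Alexa488 secondary, then read by flow cytometry; n=4 (n=3 at 100 mg/kg).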

Mus musculus [10] = assay: Inhibition of cyclin-dependent kinase substrate […] phosphorylation in nude BALB/c mouse PBMC at 50 mg/kg, po measured after 24 hrs by immunostaining and flow cytometric analysis; type: functional, organism-based; parameters: dose 50 mg/kg; how it was run: as §3
[11] = biological target: Mitogen-activated protein kinase 11 (Homo sapiens) (UniProt Q15759); assay: Inhibition of P38beta MAPK assessed as residual enzyme activity at 10 uM
Chain of Mitogen-activated protein kinase 11 (Homo sapiens) (Q15759 whole entry): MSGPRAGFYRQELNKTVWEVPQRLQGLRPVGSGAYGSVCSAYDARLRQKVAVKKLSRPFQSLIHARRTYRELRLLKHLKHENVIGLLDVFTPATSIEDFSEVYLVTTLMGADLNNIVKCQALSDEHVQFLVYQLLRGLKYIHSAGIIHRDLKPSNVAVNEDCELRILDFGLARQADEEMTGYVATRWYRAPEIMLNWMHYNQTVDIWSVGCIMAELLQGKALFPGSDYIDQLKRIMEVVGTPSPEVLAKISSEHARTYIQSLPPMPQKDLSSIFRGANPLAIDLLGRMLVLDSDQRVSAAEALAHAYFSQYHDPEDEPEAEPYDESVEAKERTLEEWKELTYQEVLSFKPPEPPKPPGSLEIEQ

[12] = biological target: Rho-associated protein kinase 2 (Homo sapiens) (UniProt O75116); assay: Inhibition of ROCK 2 assessed as residual enzyme activity at 10 uM
[13] = biological target: Protein kinase C alpha type (Homo sapiens) (UniProt P17252); assay: Inhibition of PKCalpha assessed as residual enzyme activity at 10 uM
[14] = biological target: Ribosomal protein S6 kinase alpha-5 (Homo sapiens) (UniProt O75582); assay: Inhibition of MSK1 assessed as residual enzyme activity at 10 uM
[15] = biological target: Glycogen synthase kinase-3 beta (Homo sapiens) (UniProt P49841); assay: Inhibition of GSK3-beta assessed as residual enzyme activity at 10 uM
Chain of Glycogen synthase kinase-3 beta (Homo sapiens) (P49841 whole entry, looked up): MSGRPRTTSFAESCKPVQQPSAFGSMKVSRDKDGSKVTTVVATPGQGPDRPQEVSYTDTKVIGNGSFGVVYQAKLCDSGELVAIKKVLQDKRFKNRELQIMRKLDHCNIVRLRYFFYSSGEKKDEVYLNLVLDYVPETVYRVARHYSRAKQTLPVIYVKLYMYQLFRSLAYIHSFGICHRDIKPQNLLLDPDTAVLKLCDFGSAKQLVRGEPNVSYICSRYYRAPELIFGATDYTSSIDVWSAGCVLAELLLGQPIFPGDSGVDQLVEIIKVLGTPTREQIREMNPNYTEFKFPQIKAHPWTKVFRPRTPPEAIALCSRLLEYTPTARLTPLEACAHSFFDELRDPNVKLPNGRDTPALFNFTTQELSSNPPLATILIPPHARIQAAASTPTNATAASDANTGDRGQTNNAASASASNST

[16] = biological target: 5'-AMP-activated protein kinase subunit beta-1 (Homo sapiens) (UniProt Q9Y478); assay: Inhibition of AMPK assessed as residual enzyme activity at 10 uM
Chain of 5'-AMP-activated protein kinase subunit beta-1 (Homo sapiens) (Q9Y478 whole entry): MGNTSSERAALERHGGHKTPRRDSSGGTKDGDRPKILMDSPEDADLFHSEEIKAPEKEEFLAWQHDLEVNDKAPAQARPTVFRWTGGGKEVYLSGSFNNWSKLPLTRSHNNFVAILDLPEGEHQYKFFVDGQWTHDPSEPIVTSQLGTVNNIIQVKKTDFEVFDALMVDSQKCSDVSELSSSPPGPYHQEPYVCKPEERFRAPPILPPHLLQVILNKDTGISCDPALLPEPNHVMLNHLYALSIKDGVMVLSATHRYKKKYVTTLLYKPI

[17] = biological target: MAP/microtubule affinity-regulating kinase 3 (Homo sapiens) (UniProt P27448); assay: Inhibition of MARK3 assessed as residual enzyme activity at 10 uM
Chain of MAP/microtubule affinity-regulating kinase 3 (Homo sapiens) (P27448 whole entry, looked up): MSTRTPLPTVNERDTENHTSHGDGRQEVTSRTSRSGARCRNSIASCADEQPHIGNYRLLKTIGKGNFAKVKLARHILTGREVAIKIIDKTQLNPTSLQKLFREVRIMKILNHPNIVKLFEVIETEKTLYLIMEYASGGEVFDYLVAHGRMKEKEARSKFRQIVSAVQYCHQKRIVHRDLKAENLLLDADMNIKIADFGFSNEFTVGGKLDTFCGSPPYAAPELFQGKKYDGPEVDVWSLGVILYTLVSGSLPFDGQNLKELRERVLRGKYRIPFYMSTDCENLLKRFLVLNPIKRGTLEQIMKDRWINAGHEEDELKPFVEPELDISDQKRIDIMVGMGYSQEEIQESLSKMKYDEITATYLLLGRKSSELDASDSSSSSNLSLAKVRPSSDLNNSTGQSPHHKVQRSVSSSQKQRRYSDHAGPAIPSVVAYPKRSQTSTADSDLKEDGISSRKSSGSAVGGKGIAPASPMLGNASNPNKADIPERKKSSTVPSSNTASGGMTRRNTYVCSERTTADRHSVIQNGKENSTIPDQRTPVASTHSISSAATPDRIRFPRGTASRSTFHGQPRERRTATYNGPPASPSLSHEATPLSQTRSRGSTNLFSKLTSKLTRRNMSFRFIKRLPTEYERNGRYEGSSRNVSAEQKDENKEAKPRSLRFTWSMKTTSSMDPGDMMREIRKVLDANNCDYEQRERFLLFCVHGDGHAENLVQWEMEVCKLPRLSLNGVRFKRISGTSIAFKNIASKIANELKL

[18] = biological target: Serine/threonine-protein kinase Nek6 (Homo sapiens) (UniProt Q9HC98); assay: Inhibition of NEK6 assessed as residual enzyme activity at 10 uM
[19] = biological target: Serine/threonine-protein kinase 3 (Homo sapiens) (UniProt Q13188); assay: Inhibition of MST2 assessed as residual enzyme activity at 10 uM
Chain of Serine/threonine-protein kinase 3 (Homo sapiens) (Q13188 whole entry): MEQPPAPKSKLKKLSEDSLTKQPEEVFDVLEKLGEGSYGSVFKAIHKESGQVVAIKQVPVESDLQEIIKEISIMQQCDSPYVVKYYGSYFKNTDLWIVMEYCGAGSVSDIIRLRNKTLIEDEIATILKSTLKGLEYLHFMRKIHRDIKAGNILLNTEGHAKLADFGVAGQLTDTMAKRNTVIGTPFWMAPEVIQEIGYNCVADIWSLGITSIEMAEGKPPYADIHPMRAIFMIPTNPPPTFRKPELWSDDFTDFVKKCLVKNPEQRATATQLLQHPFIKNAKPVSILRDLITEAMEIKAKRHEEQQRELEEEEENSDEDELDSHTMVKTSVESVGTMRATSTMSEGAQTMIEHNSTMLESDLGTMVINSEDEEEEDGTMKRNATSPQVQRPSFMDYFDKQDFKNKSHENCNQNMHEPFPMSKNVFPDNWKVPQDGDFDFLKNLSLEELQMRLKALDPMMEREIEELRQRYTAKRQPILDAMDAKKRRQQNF

[20] = biological target: Homeodomain-interacting protein kinase 2 (Homo sapiens) (UniProt Q9H2X6); assay: Inhibition of HIPK2 assessed as residual enzyme activity at 10 uM
[21] = biological target: Serine/threonine-protein kinase PAK 5 (Homo sapiens) (UniProt Q9P286); assay: Inhibition of PAK5 assessed as residual enzyme activity at 10 uM
Chain of Serine/threonine-protein kinase PAK 5 (Homo sapiens) (Q9P286 whole entry, looked up): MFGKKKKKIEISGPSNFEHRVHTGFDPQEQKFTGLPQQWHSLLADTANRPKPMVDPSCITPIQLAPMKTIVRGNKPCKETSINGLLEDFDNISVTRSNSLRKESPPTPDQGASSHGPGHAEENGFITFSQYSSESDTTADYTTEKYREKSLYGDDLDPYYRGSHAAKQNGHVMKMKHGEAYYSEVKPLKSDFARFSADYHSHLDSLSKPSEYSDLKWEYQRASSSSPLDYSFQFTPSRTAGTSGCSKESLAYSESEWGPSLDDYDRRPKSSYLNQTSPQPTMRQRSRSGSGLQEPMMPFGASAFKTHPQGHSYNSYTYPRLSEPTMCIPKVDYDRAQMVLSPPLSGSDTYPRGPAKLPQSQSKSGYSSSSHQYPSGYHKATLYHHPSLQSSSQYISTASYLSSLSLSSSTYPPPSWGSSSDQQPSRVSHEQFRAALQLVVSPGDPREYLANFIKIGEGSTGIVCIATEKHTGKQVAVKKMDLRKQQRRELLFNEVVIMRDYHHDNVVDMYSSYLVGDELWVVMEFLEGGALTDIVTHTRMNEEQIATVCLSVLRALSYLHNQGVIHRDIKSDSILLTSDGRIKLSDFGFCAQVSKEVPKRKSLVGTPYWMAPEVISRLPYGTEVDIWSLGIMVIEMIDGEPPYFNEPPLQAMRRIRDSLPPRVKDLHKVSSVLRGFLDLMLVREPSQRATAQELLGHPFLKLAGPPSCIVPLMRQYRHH

[22] = biological target: Ephrin type-B receptor 3 (Homo sapiens) (UniProt P54753); assay: Inhibition of EPHB3 assessed as residual enzyme activity at 10 uM
Chain of Ephrin type-B receptor 3 (Homo sapiens) (P54753 whole entry, canonical isoform): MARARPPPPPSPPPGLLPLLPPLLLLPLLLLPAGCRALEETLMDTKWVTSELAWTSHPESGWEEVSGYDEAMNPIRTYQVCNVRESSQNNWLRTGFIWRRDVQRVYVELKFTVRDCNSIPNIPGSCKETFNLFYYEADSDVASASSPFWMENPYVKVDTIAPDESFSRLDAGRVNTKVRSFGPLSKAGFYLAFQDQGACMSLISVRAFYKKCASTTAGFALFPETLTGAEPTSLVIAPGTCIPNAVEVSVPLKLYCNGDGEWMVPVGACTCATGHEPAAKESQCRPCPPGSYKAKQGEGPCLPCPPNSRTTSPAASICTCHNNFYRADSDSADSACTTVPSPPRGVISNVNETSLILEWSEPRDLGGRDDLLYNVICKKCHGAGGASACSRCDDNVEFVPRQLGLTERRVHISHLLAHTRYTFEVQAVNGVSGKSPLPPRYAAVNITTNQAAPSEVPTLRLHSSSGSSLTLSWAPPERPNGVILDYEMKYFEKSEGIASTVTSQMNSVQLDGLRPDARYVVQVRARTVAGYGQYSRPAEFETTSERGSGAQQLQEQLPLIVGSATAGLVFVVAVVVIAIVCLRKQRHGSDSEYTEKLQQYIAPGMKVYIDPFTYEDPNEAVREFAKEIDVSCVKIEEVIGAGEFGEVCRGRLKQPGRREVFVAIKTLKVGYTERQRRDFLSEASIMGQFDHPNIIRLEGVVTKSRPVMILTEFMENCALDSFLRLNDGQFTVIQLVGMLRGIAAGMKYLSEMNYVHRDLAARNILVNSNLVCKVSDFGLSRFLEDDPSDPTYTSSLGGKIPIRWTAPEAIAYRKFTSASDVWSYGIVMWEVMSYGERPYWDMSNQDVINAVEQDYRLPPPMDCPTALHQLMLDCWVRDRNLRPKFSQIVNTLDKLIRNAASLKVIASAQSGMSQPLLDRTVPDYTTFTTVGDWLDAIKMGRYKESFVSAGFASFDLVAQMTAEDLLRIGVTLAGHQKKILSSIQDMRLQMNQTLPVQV

[23] = biological target: Casein kinase I isoform alpha (Homo sapiens, UniProt P48729); assay: Inhibition of CK1 at 0.1 uM
Chain of Casein kinase I isoform alpha (P48729 2-337 limits assumed): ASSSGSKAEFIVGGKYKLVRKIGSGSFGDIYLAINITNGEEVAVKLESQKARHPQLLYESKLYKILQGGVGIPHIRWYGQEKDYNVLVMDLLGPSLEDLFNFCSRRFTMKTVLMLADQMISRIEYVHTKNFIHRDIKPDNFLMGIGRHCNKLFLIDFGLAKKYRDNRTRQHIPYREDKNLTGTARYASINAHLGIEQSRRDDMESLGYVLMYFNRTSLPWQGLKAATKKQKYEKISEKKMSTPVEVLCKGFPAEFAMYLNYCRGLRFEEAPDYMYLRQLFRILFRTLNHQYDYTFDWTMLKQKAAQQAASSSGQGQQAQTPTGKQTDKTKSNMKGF

[24] = biological target: Calcium/calmodulin-dependent protein kinase kinase 2 (Homo sapiens, UniProt Q96RR4); assay: Inhibition of CAMKKbeta
Chain of Calcium/calmodulin-dependent protein kinase kinase 2 (Q96RR4 whole entry): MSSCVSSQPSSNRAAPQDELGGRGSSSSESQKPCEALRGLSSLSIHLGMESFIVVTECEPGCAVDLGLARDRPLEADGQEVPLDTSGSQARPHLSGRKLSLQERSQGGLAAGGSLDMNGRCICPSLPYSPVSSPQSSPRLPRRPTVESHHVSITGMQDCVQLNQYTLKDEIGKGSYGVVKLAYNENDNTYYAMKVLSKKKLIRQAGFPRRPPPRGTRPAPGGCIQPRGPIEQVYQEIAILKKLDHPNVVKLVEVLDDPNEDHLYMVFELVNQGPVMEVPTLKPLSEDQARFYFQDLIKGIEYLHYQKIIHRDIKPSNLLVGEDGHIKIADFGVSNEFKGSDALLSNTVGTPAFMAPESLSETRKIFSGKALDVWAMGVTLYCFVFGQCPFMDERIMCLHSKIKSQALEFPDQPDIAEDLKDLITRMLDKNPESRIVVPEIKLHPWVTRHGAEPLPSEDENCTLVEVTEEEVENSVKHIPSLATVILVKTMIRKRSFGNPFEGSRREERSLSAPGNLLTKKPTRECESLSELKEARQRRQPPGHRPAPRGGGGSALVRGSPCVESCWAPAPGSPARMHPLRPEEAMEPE

Cyclin-A2 (Homo sapiens) = Cyclin-A2 (Homo sapiens) (UniProt P20248); conditions: HCT-116, 1 umol/L
[25] = biological target: 3-phosphoinositide-dependent protein kinase 1 (Homo sapiens) (UniProt O15530); assay: Inhibition of PDK1 assessed as residual enzyme activity at 10 uM

Q: Which GI50 (MCF7 [1]) does the source give for CC(C)c1cnn2c(NCc3ccccc3)cc(N[C@@H](CO)[C@H](O)CO)nc12 here?
A: 0.3 µM

Q: What about the GI50 (MCF-10A) of the same molecule?
A: 0.1 µM

Q: What about the GI50 (COLO 205) of the same molecule?
A: 0.12 µM

Q: What about the GI50 (A549) of the same molecule?
A: 0.2 µM

Q: What about the GI50 (PC-3) of the same molecule?
A: 0.5 µM

Q: What about the GI50 (HepG2) of the same molecule?
A: 1 µM

Q: And the GI50 (SK-OV-3)?
A: 0.3 µM

Q: And the inhibition (MCF7 [2])?
A: Dose-dependent effect

Q: What about the remaining at 1 µM [3] of the same molecule?
A: 29%

Q: What about the Tmax [4] of the same molecule?
A: 0.25 h

Q: What about the half-life [5] of the same molecule?
A: 3.5 h

Q: And the clearance [6]?
A: 5 mL/min/kg

Q: What about the AUC (Mus musculus [7]) of the same molecule?
A: 36400 ng·h/mL

Q: What about the inhibition in vivo at 25 mg/kg (Mus musculus [8]) of the same molecule?
A: 25%

Q: What about the inhibition (Mus musculus [9]) of the same molecule?
A: inactive

Q: What about the inhibition (Mus musculus [10]) of the same molecule?
A: inactive

Q: What about the Activity [11] of the same molecule?
A: 94%

Q: And the Activity [12]?
A: 102%

Q: And the Activity [13]?
A: 96%

Q: And the Activity [14]?
A: 96%

Q: What about the Activity [15] of the same molecule?
A: 63%

Q: What about the Activity [16] of the same molecule?
A: 88%

Q: And the Activity [17]?
A: 82%

Q: And the Activity [18]?
A: 87%

Q: And the Activity [19]?
A: 86%

Q: And the Activity [20]?
A: 73%

Q: What about the Activity [21] of the same molecule?
A: 65%

Q: What about the Activity [22] of the same molecule?
A: 72%

Q: And the inhibition [23]?
A: < 50%

Q: And the IC50 [24]?
A: 2.45 µM

Q: What about the inhibition (Cyclin-A2 (Homo sapiens)) of the same molecule?
A: Active

Q: What about the Activity [25] of the same molecule?
A: 84%
